Measured values published in ChEMBL document CHEMBL4304771, “Design, synthesis and biological activity of N-(2-phenoxy)ethyl imidazo[1,2-a]pyridine-3-carboxamides as new antitubercular agents” (Eur J Med Chem, 2019).
In brackets after ≈: the same amount, converted by molar mass.

Experiments:
[1] = test system: Mycobacterium tuberculosis; assay: Antitubercular activity against Mycobacterium tuberculosis H37Rv ATCC 27294 assessed as parasite growth inhibition measured after 7 days incubation by microplate alamar blue assay; assay type: functional; details: H37Rv ATCC 27294, 168 h
Outline: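 Strains grown to late log phase in 7H9 with 0.2% glycerol, 0.05% Tween 80 and 10% ADC. Cells washed, resuspended in PBS, filtered (8 µm) and frozen at -80 °C. Two-fold compound dilutions, 2 × 10⁵ CFU per well, 37 °C for 7 days. Tween 80 and Alamar blue then added for 16-24 h; fluorescence read at ex 530/em 590 nm. MIC = lowest concentration giving ≥90% fluorescence reduction versus mean of bacterium-only controls.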

[2] = Half-life in human hepatocytes; assay type: ADME, cell-based, Hepatocyte
[3] = Tmax in ICR mouse at 50 mg/kg, po administered as single dose measured for 24 hrs by HPLC analysis; assay type: ADME, organism-based; details: in vivo
Outline: (§1)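 Female SPF ICR mice (18–22 g), fasted overnight, 3 per group, got a single oral 50 mg/kg dose as a suspension in 0.5% CMC. Jugular blood was drawn at 0.25, 0.5, 1, 2, 4, 6, 8 and 24 h, and serum was stored at −20 °C. Proteins were precipitated with acetonitrile, and extracts were dried, redissolved in acetonitrile and run by HPLC. Parameters came directly from the concentration–time data.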

[4] = Half-life in ICR mouse at 50 mg/kg, po administered as single dose measured for 24 hrs by HPLC analysis; assay type: ADME, organism-based; details: in vivo; outline: as §1
[5] = AUC (0 to infinity) in ICR mouse at 50 mg/kg, po administered as single dose measured for 24 hrs by HPLC analysis; assay type: ADME, organism-based; parameters: dose 50 mg/kg, route oral, time infinity; details: in vivo; outline: as §1
[6] = Mean residence time in ICR mouse at 50 mg/kg, po administered as single dose measured for 24 hrs by HPLC analysis; assay type: ADME, organism-based; details: in vivo; outline: as §1
[7] = Cmax in ICR mouse at 50 mg/kg, po administered as single dose measured for 24 hrs by HPLC analysis; assay type: ADME, organism-based; parameters: dose 50 mg/kg, route oral; details: in vivo; outline: as §1
[8] = Acute toxicity in ICR mouse assessed as animal survival at 500 mg/kg, po administered as single dose measured for 7 days; assay type: organism-based; details: in vivo
Outline: (§2)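 Female ICR mice, 18-22 g, five per group, randomly assigned, fasted overnight. Single oral dose of 500 mg/kg suspended in 5% CMC; controls got 5% CMC alone (0.5 mL). Watched continuously for 4 h, then hourly to 24 h, then every 8 h for 7 days for deaths or changes. Read-out was survivors/total.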

[9] = Acute toxicity in ICR mouse assessed as decrease in animal survival at 500 mg/kg, po administered as single dose measured for 7 days; assay type: organism-based; details: in vivo, 168 h; outline: as §2

Structure (SMILES)	MIC [1]	further results
Cc1ccn2c(C(=O)NCCOc3ccc(Br)cc3)c(C)nc2c1	0.463 µg/mL (≈ 1.19 µM)	
Cc1ccc2nc(C)c(C(=O)NCCOc3ccc(Br)cc3)n2c1	0.031 to 0.125 µg/mL (≈ 0.0798 to 0.322 µM)	half-life [2]: 6.5 min
CCc1nc2ccc(Br)cn2c1C(=O)NCCOc1ccc(N2CCC(C(F)(F)F)CC2)cc1	0.0625 µg/mL (≈ 0.116 µM)	Tmax [3]: 45 min; half-life [4]: 283 min; AUC(0-inf) [5]: 7120 ng·h/mL; MRT [6]: 113 min; Cmax [7]: 5080 ng/mL; survival at 168 h [8]: 100%
CCc1nc2ccc(F)cn2c1C(=O)NCCOc1ccc(Br)cc1	0.202 µg/mL (≈ 0.497 µM)	
Cc1ccc2nc(C3CC3)c(C(=O)NCCOc3ccc(Br)cc3)n2c1	0.052 µg/mL (≈ 0.126 µM)	
CCc1nc2ccc(Cl)cn2c1C(=O)NCCOc1ccc(Br)cc1	0.023 µg/mL (≈ 0.0544 µM)	half-life [2]: 35.2 min
COc1ccc(OCCNC(=O)c2c(C3CC3)nc3ccc(C)cn23)cc1	0.027 µg/mL (≈ 0.0739 µM)	half-life [2]: 7.8 min
CCc1nc2ccc(Cl)cn2c1C(=O)NCCOc1ccc(OC)cc1	0.056 µg/mL (≈ 0.15 µM)	
O=C(NCCOc1ccc(Br)cc1)c1c(C2CC2)nc2ccc(Cl)cn12	0.098 µg/mL (≈ 0.225 µM)	
CCc1nc2ccc(Cl)cn2c1C(=O)NCCOc1ccc(Cl)cc1	0.029 µg/mL (≈ 0.0767 µM)	half-life [2]: 12.9 min
CCc1nc2ccc(C)cn2c1C(=O)NCCOc1ccc(N2CCN(C)CC2)cc1	4 µg/mL (≈ 9.49 µM)	
CCCc1nc2ccc(Cl)cn2c1C(=O)NCCOc1ccc(Br)cc1	0.054 µg/mL (≈ 0.124 µM)	
CCc1nc2ccc(Cl)cn2c1C(=O)NCCOc1ccncc1	> 32 µg/mL	
COc1ccc2nc(C)c(C(=O)NCCOc3ccc(N4CCC(C(F)(F)F)CC4)cc3)n2c1	0.0625 µg/mL (≈ 0.131 µM)	Tmax [3]: 19.8 min; half-life [4]: 55 min; AUC(0-inf) [5]: 754 ng·h/mL; MRT [6]: 64.2 min; Cmax [7]: 638 ng/mL; survival at 168 h [8]: 100%
CCCc1nc2ccc(F)cn2c1C(=O)NCCOc1ccc(Br)cc1	2.68 µg/mL (≈ 6.38 µM)	
Cc1nc2c(Cl)cccn2c1C(=O)NCCOc1ccc(Br)cc1	0.505 µg/mL (≈ 1.24 µM)	
CCc1nc2c(Cl)cccn2c1C(=O)NCCOc1ccc(Br)cc1	17.5 µg/mL (≈ 41.4 µM)	
O=C(NCCOc1ccc(Cl)cc1)c1c(C2CC2)nc2cc(Cl)ccn12	32 µg/mL (≈ 82 µM)	
CCc1nc2ccc(Br)cn2c1C(=O)NCCOc1ccc(N2CC3CCCCC3C2)cc1 (configuration not stated)	0.0625 µg/mL (≈ 0.122 µM)	Activity [9]: Toxic
O=C(NCCOc1ccc(Br)cc1)c1c(C2CC2)nc2ccc(F)cn12	0.928 µg/mL (≈ 2.22 µM)	
Cc1nc2ccc(F)cn2c1C(=O)NCCOc1ccc(Cl)cc1	3.84 µg/mL (≈ 11 µM)	
O=C(NCCOc1ccc(Br)cc1)c1c(C2CC2)nc2cc(Cl)ccn12	32 µg/mL (≈ 73.6 µM)	
CCCc1nc2ccc(C)cn2c1C(=O)NCCOc1ccc(Br)cc1	0.415 µg/mL (≈ 0.997 µM)	
CCc1nc2ccc(Br)cn2c1C(=O)NCCOc1ccc(N2CCN(C)CC2)cc1	1 µg/mL (≈ 2.06 µM)	
Cc1nc2c(C)cccn2c1C(=O)NCCOc1ccc(Br)cc1	13.9 µg/mL (≈ 35.9 µM)	
CCc1nc2cc(Cl)ccn2c1C(=O)NCCOc1ccc(Cl)cc1	5.86 µg/mL (≈ 15.5 µM)	

Structure (SMILES)	MIC [1]	further results
CCc1nc2ccc(Br)cn2c1C(=O)NCCOc1ccc(N2CCCCC2)cc1	0.0625 µg/mL (≈ 0.133 µM)	Tmax [3]: 15 min; half-life [4]: 251 min; AUC(0-inf) [5]: 818 ng·h/mL; MRT [6]: 169 min; Cmax [7]: 983 ng/mL; survival at 168 h [8]: 100%
Cc1nc2ccc(F)cn2c1C(=O)NCCOc1ccc(Br)cc1	1.21 µg/mL (≈ 3.08 µM)	
CCc1nc2ccc(C)cn2c1C(=O)NCCOc1ccc(OC)cc1	0.023 µg/mL (≈ 0.0651 µM)	half-life [2]: 19.5 min
Cc1ccn2c(C(=O)NCCOc3ccc(Br)cc3)c(C3CC3)nc2c1	5 µg/mL (≈ 12.1 µM)	
Cc1ccc2nc(C)c(C(=O)NCCOc3ccncc3)n2c1	> 32 µg/mL	
CCc1nc2cc(Cl)ccn2c1C(=O)NCCOc1ccc(Br)cc1	6.35 µg/mL (≈ 15 µM)	
CCCc1nc2ccc(C)cn2c1C(=O)NCCOc1ccc(Cl)cc1	0.631 µg/mL (≈ 1.7 µM)	
COc1ccc2nc(C)c(C(=O)NCCOc3ccc(N4CCN(C)CC4)cc3)n2c1	0.5 µg/mL (≈ 1.18 µM)	
CCc1nc2ccc(Cl)cn2c1C(=O)NCCOc1ccc(N(C)C)cc1	0.0625 µg/mL (≈ 0.162 µM)	Tmax [3]: 15 min; half-life [4]: 162 min; AUC(0-inf) [5]: 3340 ng·h/mL; MRT [6]: 98.4 min; Cmax [7]: 2120 ng/mL; survival at 168 h [8]: 100%
CCc1nc2ccc(Cl)cn2c1C(=O)NCCOc1ccc(N2CCN(c3ccc(F)cc3)CC2)cc1	0.0625 µg/mL (≈ 0.12 µM)	Tmax [3]: 80 min; half-life [4]: 265 min; AUC(0-inf) [5]: 11100 ng·h/mL; MRT [6]: 214 min; Cmax [7]: 3330 ng/mL; survival at 168 h [8]: 100%
COc1ccc2nc(C)c(C(=O)NCCOc3ccc(N4CC5CCCCC5C4)cc3)n2c1 (configuration not stated)	0.0625 µg/mL (≈ 0.139 µM)	Activity [9]: Toxic
Cc1nc2cc(Cl)ccn2c1C(=O)NCCOc1ccc(Br)cc1	2.68 µg/mL (≈ 6.56 µM)	
Cc1nc2cccc(Cl)n2c1C(=O)NCCOc1ccc(Br)cc1	2.52 µg/mL (≈ 6.18 µM)	
CCc1nc2ccc(Br)cn2c1C(=O)NCCOc1ccc(Br)cc1	0.025 µg/mL (≈ 0.0535 µM)	half-life [2]: 15.8 min
CCc1nc2ccc(C)cn2c1C(=O)NCCOc1ccc(N2CC3CCCCC3C2)cc1 (configuration not stated)	0.0625 µg/mL (≈ 0.14 µM)	survival at 168 h [8]: 0%
CCc1nc2ccc(C)cn2c1C(=O)NCCOc1ccc(Br)cc1	0.275 µg/mL (≈ 0.684 µM)	
CCCc1nc2ccc(F)cn2c1C(=O)NCCOc1ccc(Cl)cc1	1.14 µg/mL (≈ 3.04 µM)	
Cc1nc2ccc([N+](=O)[O-])cn2c1C(=O)NCCOc1ccc(Br)cc1	1.28 µg/mL (≈ 3.05 µM)	
COc1ccc2nc(C)c(C(=O)NCCOc3ccc(Br)cc3)n2c1	0.028 µg/mL (≈ 0.0693 µM)	half-life [2]: 54.2 min
Cc1nc2ccc(Br)cn2c1C(=O)NCCOc1ccc(Br)cc1	0.358 µg/mL (≈ 0.79 µM)	
Cc1nc2ccc(Cl)cn2c1C(=O)NCCOc1ccc(Br)cc1	0.488 µg/mL (≈ 1.19 µM)	
CCCc1nc2ccc(Cl)cn2c1C(=O)NCCOc1ccc(Cl)cc1	0.631 µg/mL (≈ 1.61 µM)	
NNC(=O)c1ccncc1 [ISONIAZID]	0.049 µg/mL (≈ 0.357 µM)	
O=c1nc(N2CCN(CC3CCCCC3)CC2)sc2c([N+](=O)[O-])cc(C(F)(F)F)cc12 [MACOZINONE]	0.0625 µg/mL (≈ 0.137 µM)	
CO[C@H]1/C=C/O[C@@]2(C)Oc3c(C)c(O)c4c(O)c(c(/C=N/N5CCN(C)CC5)c(O)c4c3C2=O)NC(=O)/C(C)=C\C=C\[C@H](C)[C@H](O)[C@@H](C)[C@@H](O)[C@@H](C)[C@H](OC(C)=O)[C@@H]1C [RIFAMPIN]	0.05 µg/mL (≈ 0.0608 µM)	
CCc1nc2ccc(Cl)cn2c1C(=O)NCc1ccc(N2CCC(c3ccc(OC(F)(F)F)cc3)CC2)cc1 [TELACEBEC]	0.0625 µg/mL (≈ 0.112 µM)	
